We go through two compounds from ChEMBL document CHEMBL1137992, “Long hydrocarbon chain keto diols and diacids that favorably alter lipid disorders in vivo” (J Med Chem, 2004).

Holding throughout (type): functional
Assay [1] has as its system Rattus norvegicus. Description: Percent decrease in insulin in obese Zucker rats after 2 weeks of treatment at a dose of 0 mg/kg/day. Set-up: scale not given: the % may be the effect or the level left. In a few lines: (§1)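 Female Zucker fatty rats [Crl:(Zuc)-faBR], 10–12 weeks, 400–500 g, acclimated 7 days on chow. Compound or vehicle (20% EtOH/80% PEG-200) given by daily oral gavage for 2 weeks, 0–100 mg/kg/day. After a 6 h fast, blood was taken before dosing, at 1 wk and at 2 wk. Serum lipids, NEFA and insulin (ELISA) were measured; glucose by glucometer. HDL/non-HDL-C came from Superose 6 gel-filtration profiles. Values are % change from pretreatment, mean ± SEM.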

For assay [2], the system named is Rattus norvegicus. As to the kind of experiment: Amount of nonesterified fatty acids in obese Zucker rats after 1 week of treatment at a dose of 10 mg/kg/day. In a few lines: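 Female Zucker fatty rats [Crl:(Zuc)-faBR], 10–12 weeks old (400–500 g), dosed once daily by oral gavage in 20% EtOH/80% PEG-200 for up to 14 days. After a 6-h fast, serum was taken pre-dose, at day 7 (orbital venous plexus, O2/CO2 anaesthesia) and at day 14 (cardiac puncture), stored at −80 °C, and assayed on a Hitachi 912 automatic analyzer. Mean ± SEM.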

Assay [3] relates to Rattus norvegicus. As to the kind of experiment: Percent decrease in insulin in obese Zucker rats after 1 week of treatment at a dose of 100 mg/kg/day. Set-up: scale not given: the % may be the effect or the level left. In a few lines: as §1
Assay [4] relates to Rattus norvegicus. As to the kind of experiment: Percent increase in insulin in obese Zucker rats after 2 weeks of treatment at a dose of 30 mg/kg/day. A digest of the protocol:
as §1

Assay [5] relates to Rattus norvegicus. As to the kind of experiment: Percent decrease in nonesterified fatty acids in obese Zucker rats after 2 weeks of treatment at a dose of 10 mg/kg/day. Set-up: scale not given: the % may be the effect or the level left. A digest of the protocol:
as §1

In assay [6] the test system is Rattus norvegicus. As to the kind of experiment: Percent increase in non-HDL-cholesterol in obese Zucker rats after 2 weeks of treatment at a dose of 10 mg/kg/day. A digest of the protocol:
as §1

In the case of `CC(C)(CCCCC(=O)CCCCC(C)(C)C(=O)O)C(=O)O`, the Activity is -31% with Rattus norvegicus [1] and 0.92 mg/dL with Rattus norvegicus [2].

Regarding `CC(C)(CCCCCC(=O)CCCCCC(C)(C)C(=O)O)C(=O)O`, the Activity with Rattus norvegicus [3] is reported as -46%; in the assay on Rattus norvegicus [4], -21%; in the assay on Rattus norvegicus [5], -21%; in the assay on Rattus norvegicus [6], 55%.
